The conditions of data set [1]: monomolecular, ref Scholtz et al. [1991]; cited from earlier work.
Data set [2] is described as follows: CD spectroscopy, two-cuvette experiment. The class given is physicochemical. Conditions: error est. 10%. The procedure, abridged:
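Two-cuvette setup: test peptide solution in cell 1 and POPC LUV suspensions in cell 2, in the light path together. LUVs were extruded through 0.1-μm filters in 10 mM potassium phosphate pH 7.0. Peptide concentration was set by UV absorbance (tyrosine ε274nm 1,440 M−1 cm−1). 10–30 scans, 190–260 nm, 1-mm path, ~25°C. Ellipticity was expressed per residue.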

A short description of data set [3]: CD spectroscopy, peptide and LUVs in the same cuvette. Conditions: for Θ222, same cell: pH 7.0, ~25°C, error est. 10%. The class given is physicochemical. Summed up:
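Lipid dried from chloroform under nitrogen, then under vacuum overnight. It was hydrated in 10 mM potassium phosphate pH 7.0, vortexed, and extruded 10× under nitrogen through two stacked 0.1-μm polycarbonate filters to give LUVs. Peptide and vesicles shared one cuvette, 1-mm path. 10–30 scans, 190–260 nm, ~25°C. A vesicle-only spectrum was subtracted. Ellipticity was converted to per-residue values.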

A short description of data set [4]: CD of Annexin B12 in solution and bound to LUVs. Conditions: bound to LUVs in the presence of Ca^2+. Format: physicochemical.

Peptide text beside a SMILES is read from it.

Consider `CC(=O)N[C@@H](Cc1ccc(O)cc1)C(=O)N[C@@H](C)C(=O)N[C@@H](CCC(=O)O)C(=O)N[C@@H](C)C(=O)N[C@@H](C)C(=O)N[C@@H](CCCCN)C(=O)N[C@@H](C)C(=O)N[C@@H](C)C(=O)N[C@@H](CCC(=O)O)C(=O)N[C@@H](C)C(=O)N[C@@H](C)C(=O)N[C@@H](CCCCN)C(=O)N[C@@H](C)C(=O)N[C@@H](C)C(=O)N[C@@H](CCC(=O)O)C(=O)N[C@@H](C)C(=O)N[C@@H](C)C(=O)N[C@@H](CCCCN)C(=O)N[C@@H](C)C(=O)N[C@@H](C)C(=O)N[C@@H](CCC(=O)O)C(=O)N[C@@H](C)C(=O)N[C@@H](C)C(=O)N[C@@H](CCCCN)C(=O)N[C@@H](C)C(=O)N[C@@H](Cc1ccccc1)C(N)=O` [Ac-Y(AEAAKA)4F-NH2] (Ac-YAEAAKAAEAAKAAEAAKAAEAAKAF-NH2), for which the “α-helical content in buffer” value in data set [1] was ~ 60%. In addition, the “Θ222, two cells” value in data set [2] (+3 mM POPC LUVs in separate cuvette, peptide in buffer (40 μM)) is −20,100 deg cm^2 dmol^−1; in data set [2] (+5 mM POPC LUVs in separate cuvette, peptide in buffer (40 μM)), −20,100 deg cm^2 dmol^−1; in data set [2] (+7 mM POPC LUVs in separate cuvette, peptide in buffer (40 μM)) it was −19,900 deg cm^2 dmol^−1; in data set [2] (no lipid, peptide in buffer (40 μM) in cell 1, ~25°C) it was −20,300 deg cm^2 dmol^−1. The “molar ellipticity of the peptide” value in data set [3] (25°C, buffer with LUVs up to 7 mM, 40 μM peptide) is −20(±0.5) × 10^3 deg cm^2 dmol^−1. Also, the “Θ222, same cell” value in data set [3] (+0.25 mM POPC LUVs in same cuvette, 40 μM peptide) is listed as −20,100 deg cm^2 dmol^−1; in data set [3] (+3 mM POPC LUVs in same cuvette, 40 μM peptide), −19,800 deg cm^2 dmol^−1; in data set [3] (+5 mM POPC LUVs in same cuvette, 40 μM peptide), −19,700 deg cm^2 dmol^−1; in data set [3] (+7 mM POPC LUVs in same cuvette, 40 μM peptide), −19,700 deg cm^2 dmol^−1. The “binding to POPC vesicles” value in data set [3] (same-cuvette versus two-cuvette CD spectra, LUVs up to 7 mM) is given as “does not bind to POPC vesicles”.

B1: Annexin B12 (protein, UniProt P26256 1-316, looked up)
Annexin-B12: MVVQGTVKPHASFNSREDAETLRKAMKGIGTDEKSITHILATRSNAQRQQIKTDYTTLFGKHLEDELKSELSGNYEAAALALLRKPDEFLAEQLHAAMKGLGTDENALIDILCTQSNAQIHAIKAAFKLLYKEDLEKEIISETSGNFQRLLVSMLQGGRKEDEPVNAAHAAEDAAAIYQAGEGQIGTDESRFNAVLATRSYPQLHQIFHEYSKISNKTILQAIENEFSGDIKNGLLAIVKSVENRFAYFAERLHHAMKGLGTSDKTLIRILVSRSEIDLANIKETFQAMYGKSLYEFIADDCSGDYKDLLLQITGH
With B1, the “CD spectrum, aqueous versus LUV-associated” value in data set [4] was “essentially the same CD spectrum”.

The record behind these values is PMC2938439 (The Journal of Membrane Biology, 2010).
